Measured values published in article PMC11063762 (Molecular Cancer Therapeutics, 2024).
Entries after “also recorded” stand apart in the source; their conditions may differ. Values belong to the compound of their own block, whether it stands above or below them.

Columns and labels:
[1] = tested on: panel of receptors/transporters (n = 38); test: Off-target selectivity screening, receptor/transporter binding panel; conditions: up to 10 μmol/L
panel of enzymes (n = 6) = test: Off-target selectivity screening, enzyme panel; format: biochemical; conditions: up to 10 μmol/L
HUVEC = HUVEC proliferation; format: cell-based, human; conditions: 72 hours
Outline: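 HUVEC were grown in EBM-2/EGM-2 with 2% FBS and 2X gentamicin, seeded at 5,000 cells/well and left overnight. Compounds were diluted in DMSO, then in the same medium (final DMSO 0.1%). After 72 h at 37°C, CellTiter 96 Aqueous One reagent was added for 3 h at 37°C and A490 read. The mean A490 of highest-concentration wells was subtracted, and IC50 came from a four-parameter variable-slope log(inhibitor)-response fit.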

METAP1 = METAP1 (Homo sapiens, UniProt P53582); test: METAP1 aminopeptidase enzyme activity assay; format: biochemical; conditions: up to 1000 nmol/L
[2] = cited from earlier work
B16-F10 melanoma cells = test: B16-F10 syngeneic lung metastasis model; format: in vivo, mouse; conditions: TNP-470 30 mg/kg every other day x 6, day 15
Outline: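 Female C57BL/6NTac mice (8/group) received B16-F10 melanoma cells by tail vein. Cells were grown in DMEM with 5% FBS at 37°C under 5% CO2. Dosing began 24 h after injection: saline vehicle, test compound 25 mg/kg Q4D × 3, and a reference METAP2 inhibitor 30 mg/kg Q2D × 6. Lungs were excised on day 15 and visible metastases counted by stereomicroscope. Two-tailed Student t test.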

METAP2 [3] = molecular target: T1, METAP2 (Homo sapiens, UniProt P50579); test: METAP2 aminopeptidase enzyme activity assay; format: biochemical
METAP2 [4] = molecular target: T1, METAP2; test: In vitro competition binding to METAP2; conditions: competition with biotinylated SDX-9280
BT-474 tumors [5] = test: RNA sequencing of BT-474 xenograft tumors; format: in vivo, mouse; conditions: 12 mg/kg, RNA-seq versus vehicle
Outline: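 Orthotopic BT-474 tumors came from estrogen-supplemented nude mice dosed s.c. every four days with 12 mg/kg test compound (n = 5) or vehicle (n = 6). At necropsy, tumor portions were snap-frozen and stored at −80°C for RNA isolation and sequencing. Differentially expressed genes versus vehicle were identified, then pathway enrichment analysis was run (pathways with P ≤ 0.01 reported).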

CNS exposure = format: in vivo; conditions: rat, intravenous, equimolar small molecule doses
Outline: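 Plasma and CSF levels of the small-molecule inhibitor were measured in rats after intravenous dosing of the polymer conjugate, the free inhibitor or a comparator inhibitor, all at equimolar small-molecule doses. CSF was sampled near plasma Tmax. For the rapidly metabolised comparator, its active metabolite (M-IV) was measured rather than the parent.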

BT-474 tumors [6] = test: BT-474 HER-2+, estrogen receptor-positive breast cancer xenograft model; format: in vivo, mouse; conditions: 6, 12 mg/kg, s.c., every four days
Outline: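 Female athymic nude mice got a 90-day 0.72 mg β-estradiol pellet s.c. Three days later, 2 × 10^7 cells in 50% Matrigel/50% RPMI1640 went into the fourth mammary fat pad. Mice were randomized at tumors >95 mm3 (8/group). Test compound, freshly prepared in 5% mannitol/water, was given s.c. Q4D × 9. Tumor volume was analysed by mixed-effects model with Dunnett comparisons.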

[7] = tested on: cathepsin isoforms L, H, C, K, and B; test: Enzyme-mediated metabolism of SDX-7320 in vitro; format: in vitro ADME, human; conditions: 0.5 mg/mL SDX-7320, 37°C, LC/MS
cathepsin S (CTSS) = cathepsin S (CTSS) (Homo sapiens, UniProt P25774); test: Enzyme-mediated metabolism of SDX-7320 in vitro; format: in vitro ADME; conditions: 0.5 mg/mL SDX-7320, 37°C, LC/MS
MDA-MB-231 tumors = test: MDA-MB-231 TNBC model in chick embryos; format: in vivo, chick embryo; conditions: 15, 90 μg
Outline: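 MDA-MB-231 cells were inoculated into fertilized White Leghorn eggs on embryonic day E9. From E11, embryos received vehicle, test compound (15 or 90 μg, every four days, two doses) or paclitaxel positive control (2.1 μg, every other day, four doses). Metastatic invasion into the lower chorioallantoic membrane was assessed. Tumors were dissected on E19.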

[8] = Long-term chemical stability at ambient conditions; format: physicochemical
[9] = Rat functional observation battery; format: in vivo; conditions: single dose 3, 10 and 30 mg/kg, 12 and 36 hours post-dose, GLP
Outline: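 Under GLP, male experimentally naïve CD [Crl:CD(SD)] rats, about 8 weeks old, received a single s.c. dose of 3, 10 or 30 mg/kg (ten/group). A functional observation battery was run pre-dose (day −1) and at 12 and 36 h post-dose. Mortality, clinical observations and body weights were also recorded.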

EO771 tumors = test: EO771 triple-negative breast cancer allograft model; format: in vivo, mouse; conditions: 24 mg/kg SC, Q4D
Outline: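 Female C57Bl/6j mice, ovariectomized at 4 weeks, had EO771 cells implanted into the fourth mammary fat pad at about 18 weeks under ether anesthesia. At about 20 mm3, mice (8/group) began s.c. vehicle (5% mannitol/water, Q4D) or test compound (24 mg/kg, Q4D × 4). Tumors were excised on day 15 and formalin-fixed, paraffin-embedded. Sections were immunostained for Ki67 or CD31, scored as positive cells per tissue area. Volume: two-way ANOVA with Sidak. Staining: unpaired t test.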

[10] = Particle size by dynamic light scattering; format: physicochemical; conditions: 5% aqueous mannitol, monomodal

T1 sequence (P50579 whole entry): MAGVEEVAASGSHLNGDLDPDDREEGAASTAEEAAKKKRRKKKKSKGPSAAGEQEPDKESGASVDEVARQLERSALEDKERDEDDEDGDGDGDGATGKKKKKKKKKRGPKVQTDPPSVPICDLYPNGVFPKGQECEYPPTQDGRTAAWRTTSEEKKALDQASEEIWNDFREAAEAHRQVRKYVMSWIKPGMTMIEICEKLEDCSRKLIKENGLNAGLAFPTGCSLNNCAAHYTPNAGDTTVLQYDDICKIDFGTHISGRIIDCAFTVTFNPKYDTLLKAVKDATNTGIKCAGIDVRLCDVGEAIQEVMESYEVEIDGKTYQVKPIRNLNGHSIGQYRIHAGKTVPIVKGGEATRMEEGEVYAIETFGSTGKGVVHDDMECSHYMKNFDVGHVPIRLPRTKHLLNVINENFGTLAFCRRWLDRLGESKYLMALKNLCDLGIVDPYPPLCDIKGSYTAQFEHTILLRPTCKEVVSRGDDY
Chain of cathepsin S (CTSS) (P25774 115-331): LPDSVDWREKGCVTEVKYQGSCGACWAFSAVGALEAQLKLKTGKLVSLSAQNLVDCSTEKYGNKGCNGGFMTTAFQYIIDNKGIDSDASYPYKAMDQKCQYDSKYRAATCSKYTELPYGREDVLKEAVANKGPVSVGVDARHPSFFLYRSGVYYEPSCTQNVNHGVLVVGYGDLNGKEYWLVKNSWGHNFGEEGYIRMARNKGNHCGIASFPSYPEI

Off-target activity at receptors/transporters [1]: No effect was observed
Off-target activity at enzymes (panel of enzymes (n = 6)): No effect was observed
Compound: CO[C@@H]1[C@H](OC(=O)N[C@H]2CC[C@H](N)CC2)CC[C@]2(CO2)[C@H]1[C@@]1(C)O[C@@H]1CC=C(C)C.O=S(=O)(O)c1ccccc1 (relative stereo) [SDX-9402, Fumagill-6-yl N-(trans-4-aminocyclohexyl)carbamate benzenesulfonic acid salt]

Compound: CO[C@@H]1[C@H](OC(=O)NC(=O)CCl)CC[C@]2(CO2)[C@H]1[C@@]1(C)O[C@@H]1CC=C(C)C [TNP-470, O-(chloroacetyl-carbamoyl) fumagillol]
fold less potent than SDX-7539 in HUVEC growth (HUVEC): approximately 3 fold
Inhibition of METAP1 aminopeptidase activity (METAP1): neither compound inhibited METAP1
potency in vitro, fold higher than the natural product fumagillin [2]: 50 fold
outgrowth of B16-F10 melanoma cells in the lungs (B16-F10 melanoma cells): identical degree of inhibition
time dependence of IC50 against METAP2 (METAP2 [3]; hallmark of irreversible enzyme inhibitors): time-dependent shifts in IC50

Compound: Glycine, N-(2-methyl-1-oxo-2-propen-1-yl)glycyl-L-phenylalanyl-L-leucyl-, 4-nitrophenyl ester, polymer with N-(2-hydroxypropyl)-2-methyl-2-propenamide, reaction products with (3R,4S,5S,6R)-5-methoxy-4-[(2R,3R)-2-methyl-3-(3-methyl-2-buten-1-yl)-2-oxiranyl]-1-oxaspiro[2.5]oct-6-yl N-(trans-4-aminocyclohexyl)carbamate [SDX-7320]
binding to METAP2 by competition ELISA (METAP2 [4]): inactive
expression of hypoxia-regulated genes including HIF1α in BT-474 tumors (BT-474 tumors [5]): significantly reduced
CSF levels of SDX-7539 when dosed as the PDC compared with unconjugated small molecule or TNP-470 (CNS exposure): marked reduction in CSF levels
inhibition of BT-474 tumor growth (BT-474 tumors [6]): significant, dose-dependent inhibition
release of SDX-7539 from SDX-7320 by cathepsins L, H, C, K, and B [7]: catalytic activity against SDX-7320
release of SDX-7539 from SDX-7320 by cathepsin S (cathepsin S (CTSS)): most active isoform; also recorded: highest activity
metastasis of MDA-MB-231 tumors (human DNA in lower chorioallantoic membrane) (MDA-MB-231 tumors; every four days, two doses): significantly inhibited metastasis
MDA-MB-231 tumor blood vessel density (angiogenesis) (MDA-MB-231 tumors; two days prior to termination): significant decrease in blood vessel density
long-term chemical stability [8]: > 48 months
neurobehavioral FOB findings [9]: No signs of abnormal CNS-related behavioral toxicity; also recorded: no significant behavioral abnormalities
EO771 tumor growth (EO771 tumors): significantly inhibited tumor growth
CD31 staining of dissected EO771 tumors (EO771 tumors; anti-angiogenic activity): reduced staining
Ki67 staining of dissected EO771 tumors (EO771 tumors; anti-proliferative activity): reduced staining
particle size distribution Z-average [10]: 10 nm
Inhibition of METAP2 aminopeptidase enzyme activity (METAP2 [3]; up to 10 μg/ml): inactive
